Test results as given in ChEMBL document CHEMBL1772938, “Optimization of 3-(phenylthio)quinolinium compounds against opportunistic fungal pathogens” (Eur J Med Chem, 2011).

How the values were obtained:
Candida albicans [1] = assay: Antimicrobial activity against Candida albicans ATCC 90028 by alamar blue assay; format: functional, organism-based
Candida albicans [2] = assay: Antimicrobial activity against Candida albicans ATCC 90028 by CLSI method; format: functional
Outline: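 C. albicans inoculum was made to the 0.5 McFarland standard in Sabouraud dextrose broth or RPMI 1640. Samples came from DMSO stocks serially diluted in saline, in duplicate, starting at a final 20 μg/mL. Plates were read at OD 630 nm before and after incubation. IC50 came from the % growth versus concentration plot; MIC was the lowest concentration with no visible growth. Included: growth, solvent and blank controls, plus amphotericin B.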

Cryptococcus neoformans [3] = assay: Antimicrobial activity against Cryptococcus neoformans ATCC 90113 by alamar blue assay; format: functional, organism-based
Vero = assay: Cytotoxicity against african green monkey Vero cells at 10 ug/ml after 48 hrs by neutral red assay; format: cell-based; details: chlorocebus sabaeus
Outline: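 VERO kidney cells were seeded at 25,000 cells/well and incubated 24 h. Samples were added up to 10 μg/mL and incubated a further 48 h. Viable cells were counted by neutral red uptake. IC50 came from growth-inhibition dose curves. Doxorubicin was the positive control and DMSO the vehicle control.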

Aspergillus fumigatus [4] = assay: Antimicrobial activity against Aspergillus fumigatus ATCC 90906 by CLSI method; format: functional
Outline: (§1)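 Modified CLSI broth microdilution. DMSO stocks were serially diluted in saline and run in duplicate. Inoculum was set by the 0.5 McFarland standard in YM broth for MIC, or in RPMI-1640 + 5% Alamar Blue for IC50. The top final concentration was 20 μg/mL. Fluorescence (544ex/590em) was read before and after incubation. IC50 was taken from % growth versus concentration; MIC was read visually as no blue-to-pink change.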

Cryptococcus neoformans [5] = assay: Antimicrobial activity against Cryptococcus neoformans ATCC 90113 by CLSI method; format: functional
Outline: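 C. neoformans in Sabouraud dextrose broth, inoculum per the 0.5 McFarland standard. Saline serial dilutions of DMSO samples were tested in duplicate, with a final top concentration of 20 μg/mL. OD 630 nm was read before and after incubation. IC50 was derived from % growth versus concentration. MIC was judged visually as the lowest concentration with no detectable growth. Amphotericin B served as the drug control.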

Aspergillus fumigatus [6] = assay: Antimicrobial activity against Aspergillus fumigatus ATCC 90906 by alamar blue assay; format: functional, organism-based; outline: as §1
Pichia kudriavzevii [7] = assay: Antimicrobial activity against Candida krusei ATCC 6258 by alamar blue assay; format: functional, organism-based
Nakaseomyces glabratus [8] = assay: Antimicrobial activity against Candida glabrata ATCC 90030 by alamar blue assay; format: functional, organism-based
Nakaseomyces glabratus [9] = assay: Antimicrobial activity against Candida glabrata ATCC 90030 by CLSI method; format: functional
Outline: (§2)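 Modified CLSI microdilution. DMSO samples were serially diluted in saline and tested in duplicate against inoculum adjusted by the 0.5 McFarland standard. The final test range started at 20 μg/mL. Plates were read before and after incubation. IC50 came from % growth versus concentration; MIC was the lowest concentration without visible growth. Growth, solvent, blank and amphotericin B controls were on each plate.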

[10] = Selectivity index, ratio of TC50 for african green monkey Vero cells to IC50 for Cryptococcus neoformans ATCC 90113; format: toxicity, cell-based; details: read-out: Selectivity Index
Pichia kudriavzevii [11] = assay: Antimicrobial activity against Candida krusei ATCC 6258 by CLSI method; format: functional; outline: as §2

Structure (SMILES): Cc1ccccc1Sc1cc2ccccc2[n+](CCCCCc2ccccc2)c1.[I-]
- IC50 (Candida albicans [1]): > 20 µg/mL
- MFC (Candida albicans [2]): > 20 µg/mL
- MIC (Candida albicans [2]): > 20 µg/mL
- IC50 (Cryptococcus neoformans [3]): 4 µg/mL
- Activity (Vero): Non-toxic
- MFC (Aspergillus fumigatus [4]): > 20 µg/mL
- MIC (Aspergillus fumigatus [4]): > 20 µg/mL
- MFC (Cryptococcus neoformans [5]): 20 µg/mL
- MIC (Cryptococcus neoformans [5]): 5 µg/mL
- IC50 (Aspergillus fumigatus [6]): > 20 µg/mL

Structure (SMILES): Oc1cccc(Sc2cc3ccccc3[n+](CCCCCC3CCCCC3)c2)c1.[I-]
- IC50 (Candida albicans [1]): 3.5 µg/mL
- MFC (Candida albicans [2]): 20 µg/mL
- MIC (Candida albicans [2]): 10 µg/mL
- IC50 (Pichia kudriavzevii [7]): 5.1 µg/mL
- IC50 (Nakaseomyces glabratus [8]): > 20 µg/mL
- IC50 (Cryptococcus neoformans [3]): 1.3 µg/mL
- MFC (Nakaseomyces glabratus [9]): > 20 µg/mL
- MIC (Nakaseomyces glabratus [9]): > 20 µg/mL
- Activity (Vero): Non-toxic
- MFC (Aspergillus fumigatus [4]): > 20 µg/mL
- MIC (Aspergillus fumigatus [4]): 20 µg/mL
- selectivity ratio [10]: > 7.7
- MFC (Pichia kudriavzevii [11]): 20 µg/mL
- MIC (Pichia kudriavzevii [11]): 10 µg/mL
- MFC (Cryptococcus neoformans [5]): 5 µg/mL
- MIC (Cryptococcus neoformans [5]): 2.5 µg/mL
- IC50 (Aspergillus fumigatus [6]): 10 µg/mL

Structure (SMILES): Fc1ccccc1Sc1cc2ccccc2[n+](CCCCCc2ccccc2)c1.[I-]
- IC50 (Candida albicans [1]): > 20 µg/mL
- MFC (Candida albicans [2]): > 20 µg/mL
- MIC (Candida albicans [2]): > 20 µg/mL
- IC50 (Cryptococcus neoformans [3]): 9.5 µg/mL
- Activity (Vero): Non-toxic
- MFC (Aspergillus fumigatus [4]): > 20 µg/mL
- MIC (Aspergillus fumigatus [4]): 20 µg/mL
- MFC (Cryptococcus neoformans [5]): > 20 µg/mL
- MIC (Cryptococcus neoformans [5]): 20 µg/mL
- IC50 (Aspergillus fumigatus [6]): 9 µg/mL

Structure (SMILES): FC(F)(F)c1cccc(Sc2cc3ccccc3[n+](CCCCCc3ccccc3)c2)c1.[I-]
- IC50 (Candida albicans [1]): 14 µg/mL
- MFC (Candida albicans [2]): > 20 µg/mL
- MIC (Candida albicans [2]): > 20 µg/mL
- IC50 (Cryptococcus neoformans [3]): 2.1 µg/mL
- Activity (Vero): Non-toxic
- MFC (Aspergillus fumigatus [4]): > 20 µg/mL
- MIC (Aspergillus fumigatus [4]): > 20 µg/mL
- MFC (Cryptococcus neoformans [5]): 10 µg/mL
- MIC (Cryptococcus neoformans [5]): 5 µg/mL
- IC50 (Aspergillus fumigatus [6]): 17 µg/mL

Structure (SMILES): Brc1ccc(Sc2cc3ccccc3[n+](CCCCCc3ccccc3)c2)cc1.[I-]
- IC50 (Candida albicans [1]): 8.5 µg/mL
- MFC (Candida albicans [2]): > 20 µg/mL
- MIC (Candida albicans [2]): 20 µg/mL
- IC50 (Cryptococcus neoformans [3]): 2 µg/mL
- Activity (Vero): Non-toxic
- MFC (Aspergillus fumigatus [4]): > 20 µg/mL
- MIC (Aspergillus fumigatus [4]): 10 µg/mL
- MFC (Cryptococcus neoformans [5]): 10 µg/mL
- MIC (Cryptococcus neoformans [5]): 10 µg/mL
- IC50 (Aspergillus fumigatus [6]): 3.5 µg/mL

Structure (SMILES): N#Cc1ccc(Sc2cc3ccccc3[n+](CCCCCC3CCCCC3)c2)cc1.[I-]
- IC50 (Candida albicans [1]): 6.2 µg/mL
- MFC (Candida albicans [2]): 20 µg/mL
- MIC (Candida albicans [2]): 10 µg/mL
- IC50 (Pichia kudriavzevii [7]): 2.3 µg/mL
- IC50 (Nakaseomyces glabratus [8]): 6.3 µg/mL
- IC50 (Cryptococcus neoformans [3]): 0.5 µg/mL
- MFC (Nakaseomyces glabratus [9]): 20 µg/mL
- MIC (Nakaseomyces glabratus [9]): 10 µg/mL
- Activity (Vero): Non-toxic
- MFC (Aspergillus fumigatus [4]): > 20 µg/mL
- MIC (Aspergillus fumigatus [4]): 20 µg/mL
- selectivity ratio [10]: > 20
- MFC (Pichia kudriavzevii [11]): 10 µg/mL
- MIC (Pichia kudriavzevii [11]): 5 µg/mL
- MFC (Cryptococcus neoformans [5]): 5 µg/mL
- MIC (Cryptococcus neoformans [5]): 1.3 µg/mL
- IC50 (Aspergillus fumigatus [6]): 19 µg/mL

Structure (SMILES): FC(F)(F)c1cccc(Sc2cc3ccccc3[n+](CCCCCC3CCCCC3)c2)c1.[I-]
- IC50 (Candida albicans [1]): 1.3 µg/mL
- MFC (Candida albicans [2]): 5 µg/mL
- MIC (Candida albicans [2]): 2.5 µg/mL
- IC50 (Pichia kudriavzevii [7]): 1.2 µg/mL
- IC50 (Nakaseomyces glabratus [8]): 4.6 µg/mL
- IC50 (Cryptococcus neoformans [3]): 0.4 µg/mL
- MFC (Nakaseomyces glabratus [9]): 10 µg/mL
- MIC (Nakaseomyces glabratus [9]): 10 µg/mL
- Activity (Vero): Non-toxic
- MFC (Aspergillus fumigatus [4]): > 20 µg/mL
- MIC (Aspergillus fumigatus [4]): 2.5 µg/mL
- selectivity ratio [10]: > 25
- MFC (Pichia kudriavzevii [11]): 2.5 µg/mL
- MIC (Pichia kudriavzevii [11]): 2.5 µg/mL
- MFC (Cryptococcus neoformans [5]): 0.6 µg/mL
- MIC (Cryptococcus neoformans [5]): 0.6 µg/mL
- IC50 (Aspergillus fumigatus [6]): 2.2 µg/mL

Structure (SMILES): FC(F)(F)c1ccccc1Sc1cc2ccccc2[n+](CCCCCC2CCCCC2)c1.[I-]
- IC50 (Candida albicans [1]): 1.1 µg/mL
- MFC (Candida albicans [2]): 2.5 µg/mL
- MIC (Candida albicans [2]): 2.5 µg/mL
- IC50 (Pichia kudriavzevii [7]): 1.1 µg/mL
- IC50 (Nakaseomyces glabratus [8]): 3 µg/mL
- IC50 (Cryptococcus neoformans [3]): 0.3 µg/mL
- MFC (Nakaseomyces glabratus [9]): 10 µg/mL
- MIC (Nakaseomyces glabratus [9]): 5 µg/mL
- Activity (Vero): Non-toxic
- MFC (Aspergillus fumigatus [4]): 5 µg/mL
- MIC (Aspergillus fumigatus [4]): 5 µg/mL
- selectivity ratio [10]: > 33
- MFC (Pichia kudriavzevii [11]): 1.3 µg/mL
- MIC (Pichia kudriavzevii [11]): 1.3 µg/mL
- MFC (Cryptococcus neoformans [5]): 1.3 µg/mL
- MIC (Cryptococcus neoformans [5]): 0.6 µg/mL
- IC50 (Aspergillus fumigatus [6]): 1.8 µg/mL

Structure (SMILES): Fc1cccc(Sc2cc3ccccc3[n+](CCCCCc3ccccc3)c2)c1.[I-]
- IC50 (Candida albicans [1]): > 20 µg/mL
- MFC (Candida albicans [2]): > 20 µg/mL
- MIC (Candida albicans [2]): > 20 µg/mL
- IC50 (Cryptococcus neoformans [3]): 7 µg/mL
- Activity (Vero): Non-toxic
- MFC (Aspergillus fumigatus [4]): > 20 µg/mL
- MIC (Aspergillus fumigatus [4]): 20 µg/mL
- MFC (Cryptococcus neoformans [5]): > 20 µg/mL
- MIC (Cryptococcus neoformans [5]): 10 µg/mL
- IC50 (Aspergillus fumigatus [6]): 5 µg/mL

Structure (SMILES): FC(F)(F)c1ccccc1Sc1cc2ccccc2[n+](CCCCCc2ccccc2)c1.[I-]
- IC50 (Candida albicans [1]): 12 µg/mL
- MFC (Candida albicans [2]): > 20 µg/mL
- MIC (Candida albicans [2]): > 20 µg/mL
- IC50 (Cryptococcus neoformans [3]): 2.2 µg/mL
- Activity (Vero): Non-toxic
- MFC (Aspergillus fumigatus [4]): > 20 µg/mL
- MIC (Aspergillus fumigatus [4]): > 20 µg/mL
- MFC (Cryptococcus neoformans [5]): 10 µg/mL
- MIC (Cryptococcus neoformans [5]): 5 µg/mL
- IC50 (Aspergillus fumigatus [6]): 6.9 µg/mL
